Each structure is given as a SMILES string. Activity calls are given as the source filed them.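 Rule for the calls, unless noted: active = viability at or under a set limit in both replicates, limit being median viability minus 3 SD (cut at about 48% in these data, passing the limit was not always enough); inconclusive = at or under the limit in just one replicate; inactive = at or above the limit in both replicates.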

Assay [1] in a line: Her2 expression decrease, cell viability multiplex – SKBR3 breast tumor cells, AlphaScreen, ATP viability, primary screen (AID 461;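 active = Her2 level under about 52% in both replicate screens, with viability over 70% of control, limit read from the data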;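 for Her2 level: lower value means less Her2 protein in the cells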;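 for viability: percent of carrier control wells set as 100% viability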). The settings on record: SKBR3 Her2 protein level, 18-24 h, measured here: SKBR3 viability, ATP luminescence, at 10 µM. Background: Alpha assays give light when donor and acceptor beads are brought close together.
Assay [2] has as its target Receptor tyrosine-protein kinase erbB-2 (Homo sapiens) (UniProt P04626). Described as above. To be noted: 18-24 h, at 10 µM, stronger effect = lower value.
Assay [3] in a line: reduced viability of SK-BR-3 breast cancer cells – cell-based, 24 h, human, pilot screen (AID 572;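 active = viability at or below 10% of carrier control in both of two separate runs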;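 note: compound exposure lasted between 18 and 24 h rather than exactly 24 h; 100% = carrier-treated control wells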). The settings on record: SK-BR-3 viability, CellTiter-Glo luminescence, at 10 µM, stronger effect = lower value. In general terms: Cellular ATP, detected with luciferase, serves as a proxy for viable cell number.
Assay [4] in a line: HUVEC growth inhibition – cell-based, human, primary screen (AID 575;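 active = viability at or below 30% in both replicate assays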;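 note: 100% = median of untreated cell wells with 0.1% DMSO on each plate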). The settings on record: HUVEC proliferation, CellTiter-Glo luminescence, 72 h; at 10 µM; stronger effect = lower value. The method in brief:
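material = primary HUVEC, no more than 12 passages | input = 1250 cells per well | controls = vehicle and MePR control wells | measured by = CTG luminescence | times = 72 h compound incubation | format = collagen-coated 384-well format | read-out = % viability vs DMSO wells | doses = single 10 µM dose, 0.1% DMSO, from 5x medium stock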

Assay [5] can be described thus: H69AR cell proliferation blockers – human, duplicate replicates, primary screen (AID 580).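 Note: 100% = mean luminescence of untreated wells and 0% = no signal.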 The settings on record: H69AR lung tumor cells viability, ATP luminescence, 72 h; at 10 µM; stronger effect = lower value.
A short description of assay [6]: MRP1 drug-resistance reversers in H69AR cells – cell-based, doxorubicin co-treatment, pilot screen (AID 601;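 active = viability loss from added drug above about 55%, and viability with drug at most 40%, in both replicates, limit read from the data, passing the limit was not always enough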). To be noted: CellTiter-Glo, 72 h, at 10 µM; for differential viability (reversal): stronger effect = higher value.
Assay [7] is described as follows: yeast transport mutant growth inhibition pilot in 384-well plates, post-Golgi transport modulator project (AID 636; in the data active = inhibition above about 31%). To be noted: absorbance 615 nm, about 18 h, stronger effect = higher value.
A short description of assay [8]: growth suppression of yeast trafficking mutant, preliminary HTS, modulators of trafficking downstream of Golgi apparatus project, 1536-format plate, OD 615 nm (AID 637; in the data active = inhibition above about 30%). The settings on record: yeast transport mutant growth, absorbance 615 nm, 18 h; stronger effect = higher value.
Where [9] appears, read: H69AR cells + 2 uM doxorubicin, measured here: viability with 2 uM doxorubicin, stronger effect = lower value.
The mark [10] stands for this setting: H69AR cells, compound alone cytotoxicity.

Receptor tyrosine-protein kinase erbB-2 (Homo sapiens), sequence (P04626 whole entry, looked up): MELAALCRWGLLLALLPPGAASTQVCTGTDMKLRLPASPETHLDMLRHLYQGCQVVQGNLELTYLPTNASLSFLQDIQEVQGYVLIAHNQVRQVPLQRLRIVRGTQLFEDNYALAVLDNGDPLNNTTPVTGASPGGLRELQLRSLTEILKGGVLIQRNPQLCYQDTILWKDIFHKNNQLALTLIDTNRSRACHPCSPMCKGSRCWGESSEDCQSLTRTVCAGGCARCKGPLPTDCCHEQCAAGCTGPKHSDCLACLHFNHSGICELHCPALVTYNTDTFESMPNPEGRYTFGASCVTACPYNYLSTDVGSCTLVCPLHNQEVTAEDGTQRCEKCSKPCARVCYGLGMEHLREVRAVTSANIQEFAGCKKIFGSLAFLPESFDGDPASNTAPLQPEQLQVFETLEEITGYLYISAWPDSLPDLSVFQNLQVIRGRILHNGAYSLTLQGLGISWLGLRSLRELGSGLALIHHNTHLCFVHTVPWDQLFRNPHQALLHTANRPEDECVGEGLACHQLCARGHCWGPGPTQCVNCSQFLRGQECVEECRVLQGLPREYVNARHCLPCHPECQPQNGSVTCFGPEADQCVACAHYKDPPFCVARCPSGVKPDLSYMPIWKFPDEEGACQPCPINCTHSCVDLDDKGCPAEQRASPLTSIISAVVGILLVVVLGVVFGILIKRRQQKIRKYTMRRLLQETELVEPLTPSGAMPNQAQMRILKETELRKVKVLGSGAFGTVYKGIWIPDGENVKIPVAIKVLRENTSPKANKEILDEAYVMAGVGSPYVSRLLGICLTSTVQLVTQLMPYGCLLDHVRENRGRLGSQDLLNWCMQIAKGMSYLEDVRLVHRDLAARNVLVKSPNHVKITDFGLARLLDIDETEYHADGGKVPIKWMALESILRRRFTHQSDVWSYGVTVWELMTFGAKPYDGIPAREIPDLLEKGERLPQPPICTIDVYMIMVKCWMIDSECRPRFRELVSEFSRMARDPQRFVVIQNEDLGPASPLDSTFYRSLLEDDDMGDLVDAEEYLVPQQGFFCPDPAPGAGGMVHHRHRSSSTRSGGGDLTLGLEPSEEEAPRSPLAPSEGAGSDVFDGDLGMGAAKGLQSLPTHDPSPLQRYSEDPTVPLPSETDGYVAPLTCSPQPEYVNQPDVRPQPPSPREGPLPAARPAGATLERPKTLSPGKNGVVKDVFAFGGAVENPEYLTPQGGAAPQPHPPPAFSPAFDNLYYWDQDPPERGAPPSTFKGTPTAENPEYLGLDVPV

In general, viability refers to a read-out of living cells in per cent, often relative to untreated cells. Broadly, the inhibition is the change of the read-out against control, counted positive when it falls. Turning to `O=S(=O)(Cc1ccccc1)N1CCCCCC1`, the viability in assay [1] is 93%; in assay [3], 93% (inactive); in assay [4] it was 96.1% (inactive); in assay [5], 101% (inactive); in assay [6] (setting [9]), 98.8%; in assay [6] (setting [10]), 101%. Also, the Her2 level in assay [2] is 83.5% (inactive). The differential viability (reversal) in assay [6] (H69AR cells + 2 uM doxorubicin) was 2.14% (inactive). Besides, the values for the inhibition in assay [7] and in assay [8] were -5.81% (inactive) and 2.3% (inactive), respectively.
For the molecule `CCOC(=O)Nc1ccc2c(CN3C(=O)NC4(CCCC4)C3=O)cc(=O)oc2c1`, the viability in assay [1] was 89.5%; in assay [3], 89.5% (inactive); in assay [4], 89.2% (inactive); in assay [5] it was 88.3% (inactive); in assay [6] (setting [9]), 89.4%; in assay [6] (setting [10]), 88.3%. Also, the Her2 level in assay [2] was 92.5% (inactive). Also, the differential viability (reversal) in assay [6] (H69AR cells + 2 uM doxorubicin) was -1.09% (inactive). For the same molecule, the values for the inhibition in assay [7] and in assay [8] were -6.58% (inactive) and -0.16% (inactive), respectively.
For the molecule `O=C1CCn2nc(-c3ccc(Cl)cc3)cc2N1`, the viability was 106% in assay [1]; 106% (inactive) in assay [3]; 31.3% (inactive) in assay [4]; 97.8% (inactive) in assay [5]; 91.8% in assay [6] (setting [9]); 97.8% in assay [6] (setting [10]). Besides, the Her2 level in assay [2] was 96% (inactive). In addition, in assay [6] (H69AR cells + 2 uM doxorubicin), the differential viability (reversal) is 5.93% (inactive). Moreover, the inhibition was -2.18% (inactive) in assay [7] and 1.83% (inactive) in assay [8].
Consider `Cc1nc2c(=O)oc3ccccc3c2n1-c1ccccc1`, for which the viability in assay [1] was 117%; in assay [3], 117% (inactive); in assay [4], 107% (inactive); in assay [5], 98.4% (inactive); in assay [6] (setting [9]), 85.1%; in assay [6] (setting [10]), 98.4%. The Her2 level in assay [2] was 100% (inactive). Moreover, the differential viability (reversal) in assay [6] (H69AR cells + 2 uM doxorubicin) is 13.4% (inactive). Further, the inhibition was -6.93% (inactive) in assay [7] and 2.74% (inactive) in assay [8].
On to `COC(=O)COc1ccc(S(=O)(=O)NCCC2=CCCCC2)cc1`, for which the viability in assay [1] is 99%; in assay [3] it was 99% (inactive); in assay [4] it was 10.6% (active); in assay [5], 95% (inactive); in assay [6] (setting [9]), 98.7%; in assay [6] (setting [10]), 95%. In assay [2], the Her2 level is 83.5% (inactive). For the same molecule, in assay [6] (H69AR cells + 2 uM doxorubicin), the differential viability (reversal) was -3.67% (inactive). Moreover, the inhibition in assay [7] is 0% (inactive); in assay [8] it was -1.13% (inactive).
Turning to `O=C(Cn1c(=O)[nH]n(-c2ccccc2)c1=O)N1CCCc2ccccc21`, the viability in assay [1] is 116%; in assay [3] it was 116% (inactive); in assay [4], 82.1% (inactive); in assay [5], 93.7% (inactive); in assay [6] (setting [9]) it was 85%; in assay [6] (setting [10]) it was 93.7%. Besides, the Her2 level in assay [2] is 96% (inactive). Besides, the differential viability (reversal) in assay [6] (H69AR cells + 2 uM doxorubicin) was 8.74% (inactive). The inhibition is -5.73% (inactive) in assay [7] and -4.92% (inactive) in assay [8].
Consider `CC1(C)CC(=O)C2=C(C1)OC(N)=C(C#N)C2C1CC=CCC1` (stereo not given), for which the viability is 108% in assay [1]; 108% (inactive) in assay [3]; 91.4% (inactive) in assay [4]; 81.6% (inactive) in assay [5]; 69.1% in assay [6] (setting [9]); 81.6% in assay [6] (setting [10]). Besides, the Her2 level in assay [2] was 93% (inactive). In addition, in assay [6] (H69AR cells + 2 uM doxorubicin), the differential viability (reversal) was 12.5% (inactive). In addition, the inhibition in assay [7] was -7.53% (inactive); in assay [8] it was -2.22% (inactive).
As to `CN(Cc1cccs1)c1ncnc2sccc12`, the viability in assay [1] is 112%; in assay [3] it was 112% (inactive); in assay [4], 70.7% (inactive); in assay [5], 92.4% (inactive); in assay [6] (setting [9]), 93%; in assay [6] (setting [10]), 92.4%. Besides, the Her2 level in assay [2] was 78.5% (inactive). Besides, the differential viability (reversal) in assay [6] (H69AR cells + 2 uM doxorubicin) is -0.54% (inactive). For the same molecule, the inhibition in assay [7] was -4.87% (inactive); in assay [8], 1.27% (inactive).
As for `CN1CCCN(CC(O)COCc2cccs2)CC1` (stereo not given), the viability was 89.5% in assay [1]; 89.5% (inactive) in assay [3]; 87.3% (inactive) in assay [4]; 111% (inactive) in assay [5]; 96.6% in assay [6] (setting [9]); 111% in assay [6] (setting [10]). In addition, the Her2 level in assay [2] is 84% (inactive). In addition, the differential viability (reversal) in assay [6] (H69AR cells + 2 uM doxorubicin) was 14.2% (inactive). Moreover, the inhibition in assay [7] was -5.54% (inactive); in assay [8], -1.8% (inactive).
Regarding `O=C(CSc1nnc(-c2ccccc2F)o1)OCc1ccccc1`, the viability in assay [1] is 83.5%; in assay [3], 83.5% (inactive); in assay [4], 102% (inactive); in assay [5], 102% (inactive); in assay [6] (setting [9]) it was 84.3%; in assay [6] (setting [10]), 102%. Further, in assay [2], the Her2 level is 88.5% (inactive). In addition, the differential viability (reversal) in assay [6] (H69AR cells + 2 uM doxorubicin) is 17.8% (inactive). The inhibition in assay [7] is -5.68% (inactive); in assay [8], 2.95% (inactive).
Turning to `Cn1cnnc1SCC(=O)Nc1sc2c(c1C#N)CCCCC2`, the viability in assay [1] was 86%; in assay [3], 86% (inactive); in assay [4] it was 73.5% (inactive); in assay [5], 95.2% (inactive); in assay [6] (setting [9]) it was 83.9%; in assay [6] (setting [10]), 95.2%. Moreover, in assay [2], the Her2 level is 102% (inactive). For the same molecule, the differential viability (reversal) in assay [6] (H69AR cells + 2 uM doxorubicin) was 11.4% (inactive). The inhibition was 10.1% (inactive) in assay [7] and 27.9% (inactive) in assay [8].
On to `Cc1c(NC2=NC3(CCCCC3)Cc3ccccc32)c(=O)n(-c2ccccc2)n1C`, for which the viability in assay [1] was 79.5%; in assay [3], 79.5% (inactive); in assay [4] it was 95.5% (inactive); in assay [5], 92.5% (inactive); in assay [6] (setting [9]), 87.5%; in assay [6] (setting [10]), 92.5%. In addition, the Her2 level in assay [2] is 108% (inactive). Besides, the differential viability (reversal) in assay [6] (H69AR cells + 2 uM doxorubicin) is 5.08% (inactive). Moreover, the values for the inhibition in assay [7] and in assay [8] were -5.13% (inactive) and 2.67% (inactive), respectively.
Turning to `CCCCn1c(SCC(=O)N2CC(=O)Nc3ccccc32)nnc1-c1ccoc1C`, the viability in assay [1] was 86.5%; in assay [3], 86.5% (inactive); in assay [4], 97.5% (inactive); in assay [5], 96.7% (inactive); in assay [6] (setting [9]) it was 91.8%; in assay [6] (setting [10]) it was 96.7%. Moreover, in assay [2], the Her2 level is 85.5% (inactive). Also, the differential viability (reversal) in assay [6] (H69AR cells + 2 uM doxorubicin) was 4.84% (inactive). Also, the inhibition in assay [7] is 2.67% (inactive); in assay [8], -8.55% (inactive).
As for `O=S(=O)(Nc1cccc2ncccc12)c1cccs1`, the viability was 256% in assay [1]; 256% (inactive) in assay [3]; 23.9% (active) in assay [4]; 1.71% (active) in assay [5]; 1.37% in assay [6] (setting [9]); 1.71% in assay [6] (setting [10]). Further, in assay [2], the Her2 level is 13% (active). For the same molecule, in assay [6] (H69AR cells + 2 uM doxorubicin), the differential viability (reversal) is 0.345% (inactive). Besides, the inhibition in assay [7] was 0.92% (inactive); in assay [8], 6.19% (inactive).
Consider `Cc1ccc(NC(=O)CSc2nnc(Cc3cccn3C)n2-c2ccc(F)cc2)cc1`, for which the viability was 82.5% in assay [1]; 82.5% (inactive) in assay [3]; 84% (inactive) in assay [4]; 91.9% (inactive) in assay [5]; 96.8% in assay [6] (setting [9]); 91.9% in assay [6] (setting [10]). The Her2 level in assay [2] was 78.5% (inactive). In assay [6] (H69AR cells + 2 uM doxorubicin), the differential viability (reversal) is -4.92% (inactive). Also, the results for the inhibition in assay [7] and in assay [8] were -1.03% (inactive) and -4.83% (inactive), respectively.
For `CCc1c(C(=O)N2CCOCC2)csc1C`, the viability is 120% in assay [1]; 120% (inactive) in assay [3]; 101% (inactive) in assay [4]; 106% (inactive) in assay [5]; 84.9% in assay [6] (setting [9]); 106% in assay [6] (setting [10]). In addition, in assay [2], the Her2 level was 154% (inactive). Besides, in assay [6] (H69AR cells + 2 uM doxorubicin), the differential viability (reversal) was 20.8% (inactive). Also, the inhibition was -3.95% (inactive) in assay [7] and -8.33% (inactive) in assay [8].

(Values after PubChem BioAssay.)
